Like-named read-outs stand apart in the source and are kept apart here.

What is called EC50 is the concentration at which the effect is half-maximal.

Series [1] relates to Cytomegalovirus Davis strain. Description: microbe, parasite or virus in culture. The conditions noted are these: Human betaherpesvirus 5, HEL, read-out: EC50 Cytomegalovirus Davis strain. It is filed as cell-based.
For series [2], the system named is Herpes simplex virus-1 (KOS). Description: microbe, parasite or virus in culture. The series is classed as cell-based, herpes simplex virus type 1. The conditions noted are these: Human alphaherpesvirus 1, HEL, read-out: EC50 Herpes simplex virus-1 (KOS).
Series [3] concerns Herpes simplex virus-2 (G). Description: microbe, parasite or virus in culture. The series is classed as cell-based, herpes simplex virus type 2. The conditions noted are these: Human alphaherpesvirus 2, HEL, read-out: EC50 Herpes simplex virus-2 (G).
In another series the test system is Vaccinia virus. Description: microbe, parasite or virus in culture. It is filed as cell-based. The following applies: Orthopoxvirus vaccinia, HEL, read-out: EC50 Vaccinia virus.
The test system of series [4] is Vesicular stomatitis virus. Put plainly: microbe, parasite or virus in culture. The series is classed as cell-based. The following applies: Vesicular stomatitis virus, HEL, read-out: EC50 Vesicular stomatitis virus.
The subject of series [5] is Herpes simplex virus-1TK-KOS ACV^r. Put plainly: microbe, parasite or virus in culture. The series is classed as cell-based, herpes simplex virus type 1. The conditions noted are these: Human alphaherpesvirus 1, HEL, read-out: EC50 Herpes simplex virus-1TK-KOS ACV^r.
The subject of a further series is Feline herpes virus. Put plainly: Antiviral CPE assay, feline herpes virus in CRFK cells. The series is classed as cell-based. The conditions noted are these: CRFK, read-out: EC50 Feline herpes virus.
Series [6] relates to Coxsackie virus B4. Description: microbe, parasite or virus in culture. It is filed as cell-based. The following applies: Enterovirus B, B4, HeLa, read-out: Antiviral activity EC50 Coxsackie virus B4.
The test system of another series is Para-influenza-3 virus. Description: organism not typed. It is filed as cell-based, parainfluenza-3 virus. The conditions noted are these: Vero, read-out: Antiviral activity EC50 Para-influenza-3 virus.
A further series has as its system Reovirus-1. Put plainly: organism not typed. The series is classed as cell-based. The following applies: Vero, read-out: Antiviral activity EC50 Reovirus-1.
The subject of the next series is Sindbis virus. Put plainly: microbe, parasite or virus in culture. It is filed as cell-based. The following applies: Sindbis virus, Vero, read-out: Antiviral activity EC50 Sindbis virus.
Series [7] relates to Coxsackie virus B4. Description: microbe, parasite or virus in culture. It is filed as cell-based. The following applies: Enterovirus B, B4, Vero, read-out: Antiviral activity EC50 Coxsackie virus B4.
The test system of a further series is Punta Toro virus. Description: microbe, parasite or virus in culture. The series is classed as cell-based. The following applies: Punta Toro virus, Vero, read-out: Antiviral activity EC50 Punta Toro virus.
The next series has as its system Influenza B. Put plainly: Anti-influenza virus activity, influenza B in MDCK cells. The series is classed as cell-based, influenza B virus B/Hong Kong/5/72. The conditions noted are these: Influenza B virus, MDCK.
The subject of series [8] is Human embryonic lung cell cultures. Description: Cytotoxicity. It is filed as cell-based. An outline of the steps:
(§1)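 Cell cultures incubated with varying concentrations of test compound, then examined by microscopy. MCC is the lowest concentration that causes a microscopically detectable alteration of normal cell morphology. HEL, Vero and HeLa lines were monitored regularly for mycoplasma and found free of it.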

The test system of series [9] is Crandell-Rees feline kidney cells. Description: Cytotoxicity. The series is classed as cell-based.
In another series the test system is HeLa cell cultures. Put plainly: Cytotoxicity. It is filed as cell-based. An outline of the steps:
as §1

A further series relates to Vero cell cultures. Put plainly: Cytotoxicity. It is filed as cell-based. An outline of the steps:
as §1

A further series has as its system MDCK cells. The conditions noted are these: microscopically detectable alteration of normal cell morphology.
Another series in a line: in vitro. The conditions noted are these: dog.
The subject of series [10] is mouse-skin papillomas induced by DMBA and TPA. Put plainly: Two-stage mouse-skin carcinogenesis test. The series is classed as in vivo. The following applies: 85 nmol topical. The method in brief:
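Specific pathogen-free female ICR mice, 6 weeks old, about 30 g, 15 per group, kept at 24 ± 2 °C. Shaved backs were initiated with DMBA (100 μg, 390 nmol) in 0.1 ml acetone. One week later, TPA (1 μg, 1.7 nmol) in acetone was applied twice weekly. Test compound (85 nmol) in 0.1 ml acetone was applied topically 1 h before each TPA. Papillomas were scored weekly for 20 weeks as % mice bearing papillomas and mean papillomas per mouse.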

Setting [11] is: read-out: Antiviral EC50 Influenza B MTS.
[12] abbreviates: read-out: Antiviral EC50 Influenza B Visual CPE score.

Turning to `O=C1/C(=N\NC(=S)NN=Cc2ccccc2)c2ccccc2N1Cc1ccccc1` [4g, 3-{[(3Z)-1-benzyl-2-oxo-2,3-dihydro-1H-indol-3-ylidene]amino}-1-[(phenylmethylidene)amino]thiourea], the EC50 (in series [1]; in series [2]; in series [3]; in the series on Vaccinia virus; in series [4]; in series [5]) was > 100 µM in each case. Besides, the concentration for a half-maximal effect (EC50) in the series with Feline herpes virus was > 100 µM; with Coxsackie virus B4 [6] it was > 20 µM; in the series with Para-influenza-3 virus it was > 100 µM; in the series with Reovirus-1 it was > 100 µM; with Sindbis virus it was > 100 µM; in the series with Coxsackie virus B4 [7], > 100 µM. Further, the EC50 in the series on Punta Toro virus, with Influenza B (setting [11]) and with Influenza B (setting [12]) was > 100 µM in each case. For the same compound, the Minimum cytotoxic concentration was ≥100 µM in series [8], ≥100 µM in series [9], 100 µM with HeLa cell cultures and >100 µM in the series on Vero cell cultures. The “Cytotoxicity Minimum cytotoxic concentration” value in the series with MDCK cells is >100. Further, the CC50 in the series “in vitro” was > 100 µM.

As to `O=C(N/N=C1\C(=O)Nc2ccccc21)N/N=C1\C(=O)Nc2ccccc21` [6a, 1,3-Bis({[(3Z)-2-oxo-2,3-dihydro-1H-indol-3-ylidene]amino})urea], the concentration giving a half-maximal response (EC50) (in [1]; in [2]; in [3]; in the series with Vaccinia virus; in series [4]; in [5]) was > 100 µM each time. Moreover, the EC50 in the series with Feline herpes virus, in the series on Coxsackie virus B4 [6], in the series on Influenza B (setting [11]) and in the series with Influenza B (setting [12]) was > 100 µM each time. The Minimum cytotoxic concentration in [8] was ≥100 µM; in [9], >100 µM; in the series with HeLa cell cultures, >100 µM; in the series on Vero cell cultures, 100 µM. In addition, the “Cytotoxicity Minimum cytotoxic concentration” value with MDCK cells was >100. The CC50 in the series “in vitro” was > 100 µM.

Turning to `O=C(N/N=C1\C(=O)Nc2ccc(Cl)cc21)N/N=C1\C(=O)Nc2ccc(Cl)cc21` [6b, 1,3-Bis({[(3Z)-5-chloro-2-oxo-2,3-dihydro-1H-indol-3-ylidene]amino})urea], the EC50 in [1] was > 20 µM; in series [2], > 100 µM; in [3] it was > 100 µM; with Vaccinia virus, > 100 µM; in series [4], > 100 µM; in series [5], > 100 µM. The EC50 in the series on Feline herpes virus is 19.7 µM; in the series on Coxsackie virus B4 [6], > 100 µM; in the series on Para-influenza-3 virus, > 20 µM; in the series on Reovirus-1, > 20 µM; in the series with Sindbis virus it was > 20 µM; in the series on Coxsackie virus B4 [7], > 20 µM. In addition, the concentration for a half-maximal effect (EC50) in the series with Punta Toro virus was > 20 µM; with Influenza B (setting [11]), > 100 µM; with Influenza B (setting [12]), > 100 µM. The Minimum cytotoxic concentration in series [8] is 100 µM; in [9] it was >100 µM; in the series on HeLa cell cultures, >100 µM; in the series with Vero cell cultures it was 100 µM. Further, the “chemoprevention / anti-tumor promoting activity (in words)” value in series [10] is on record as “moderate protection”. Moreover, the results for the papillomas/mouse in series [10] (10 weeks of promotion), in series [10] (15 weeks of promotion) and in [10] (week 20) were 1.2 papillomas/mouse, 3.9 papillomas/mouse and 6.1 papillomas/mouse, respectively. The “percentage of papillomas (mice with papillomas)” value in series [10] (after week 17) was 100%. For the same compound, the “Cytotoxicity Minimum cytotoxic concentration” value in the series with MDCK cells is given as >100. The CC50 in “in vitro” was > 100 µM.

For the compound `Nc1ncnc2c1ncn2C[C@H](O)CO` [(S)-DHPA, reference compound], the concentration for a half-maximal effect (EC50) in the series on Coxsackie virus B4 [6], in the series on Para-influenza-3 virus, in the series with Reovirus-1, with Sindbis virus, in the series on Coxsackie virus B4 [7] and with Punta Toro virus was > 250 µM each time. Further, the Minimum cytotoxic concentration in the series with HeLa cell cultures and with Vero cell cultures was >250 µM each time.

As to `Nc1nc2c(ncn2COCCO)c(=O)[nH]1` [Acyclovir, reference compound], the EC50 in series [2] was 0.4 µM; in series [3], 0.2 µM; in the series on Vaccinia virus it was > 250 µM; in [4], > 250 µM; in [5], 22 µM.

As to `NC12CC3CC(CC(C3)C1)C2` [Amantadine, reference compound], the 50% effective concentration (EC50) with Influenza B (setting [11]) and in the series with Influenza B (setting [12]) was > 200 µM in each case. The “Cytotoxicity Minimum cytotoxic concentration” value with MDCK cells is recorded as >200. Further, the CC50 in the series “in vitro” was > 200 µM.

Regarding `O=c1[nH]c(=O)n([C@H]2C[C@H](O)[C@@H](CO)O2)cc1/C=C/Br` [Brivudin, reference compound], the EC50 in series [2] was 0.04 µM; in series [3], 112 µM; in the series on Vaccinia virus, 4 µM; in [4] it was > 250 µM; in [5], 50 µM. The Minimum cytotoxic concentration in series [8] was >300 µM.

As to `Nc1ccn(C[C@@H](CO)OCP(=O)(O)O)c(=O)n1` [Cidofovir, reference compound], the concentration for a half-maximal effect (EC50) in series [1] is 0.78 ± 0.49 µM; in [2], 2 µM; in series [3], 1 µM; in the series with Vaccinia virus, 22 µM; in [4], > 250 µM; in series [5], 0.9 µM. Besides, the Minimum cytotoxic concentration in [8] is >300 µM.

Turning to `Nc1nc(O)c2ncn(COC(CO)CO)c2n1` [Ganciclovir, reference compound], the EC50 in series [1] is 5.5 ± 2.36 µM; in series [2], 0.02 µM; in [3] it was 0.01 µM; in the series with Vaccinia virus it was > 100 µM; in series [4] it was > 100 µM; in series [5], 4 µM. Also, the EC50 in the series with Feline herpes virus is 1.4 µM. Further, the Minimum cytotoxic concentration in series [8] is >350 µM; in series [9] it was >100 µM.

`CCC(CC)O[C@@H]1C=C(C(=O)O)C[C@H](N)[C@H]1NC(C)=O` [Oseltamivir carboxylate, reference compound]: the EC50 in the series on Influenza B (setting [11]) was 2.5 ± 0.7 µM; in the series with Influenza B (setting [12]), 6.7 ± 5.3 µM. The “Cytotoxicity Minimum cytotoxic concentration” value in the series on MDCK cells is on record as >100. Further, in the series “in vitro”, the CC50 was > 100 µM.

`NC(=O)c1ncn([C@@H]2O[C@H](CO)[C@@H](O)[C@H]2O)n1` [Ribavirin, reference compound]: the half-maximal effective concentration (EC50) in the series on Coxsackie virus B4 [6] is 112 µM; with Sindbis virus, > 250 µM; in the series on Coxsackie virus B4 [7], 250 µM; in the series on Influenza B (setting [11]), 2.45 ± 0.25 µM; in the series on Influenza B (setting [12]), 2.4 ± 1.6 µM. For the same compound, the Minimum cytotoxic concentration in the series with HeLa cell cultures and with Vero cell cultures was >250 µM each time. Besides, the “Cytotoxicity Minimum cytotoxic concentration” value in the series with MDCK cells is reported as >100.

As for `CC(N)C12CC3CC(CC(C3)C1)C2` (stereo not shown) [Rimantadine, reference compound], the EC50 with Influenza B (setting [11]) and in the series on Influenza B (setting [12]) was > 200 µM each time. Moreover, the “Cytotoxicity Minimum cytotoxic concentration” value in the series on MDCK cells is reported as >200. Further, the CC50 in “in vitro” is > 200 µM.

Values taken from article PMC7080202 (Medicinal Chemistry Research, 2013).
